Measurements reported in ChEMBL document CHEMBL3867488 (ACS Med Chem Lett, 2016).

How the values were obtained:
[1] = target: T1, Oxysterols receptor LXR-alpha (Homo sapiens, UniProt Q13133); test: Agonist activity at human LXR-alpha expressed in African green monkey CV1 cells measured after 18 to 20 hrs by luciferase reporter gene assay relative to pan agonist 1-(2,4-difluorobenzyl)-2-oxo-6-(4-phenoxyphenyl)-4-(trifluoromethyl)-1,2-dihydropyridine-3-carbonitrile; format: cell-based; conditions: CV-1, human; read-out: Efficacy
T1 sequence (Q13133 whole entry): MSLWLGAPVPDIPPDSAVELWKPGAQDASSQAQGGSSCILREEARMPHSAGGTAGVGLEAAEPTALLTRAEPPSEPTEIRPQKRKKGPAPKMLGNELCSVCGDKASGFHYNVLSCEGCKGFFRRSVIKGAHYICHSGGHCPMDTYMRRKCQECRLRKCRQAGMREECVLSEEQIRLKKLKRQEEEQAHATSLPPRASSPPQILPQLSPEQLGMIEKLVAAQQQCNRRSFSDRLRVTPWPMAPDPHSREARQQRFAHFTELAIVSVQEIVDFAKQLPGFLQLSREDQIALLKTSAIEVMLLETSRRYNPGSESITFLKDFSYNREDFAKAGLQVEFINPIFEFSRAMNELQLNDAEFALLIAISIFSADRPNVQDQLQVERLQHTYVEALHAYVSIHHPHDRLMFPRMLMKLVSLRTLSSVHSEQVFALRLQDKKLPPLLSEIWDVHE

[2] = Half life in cynomolgus monkey at 3 mg/kg, iv administered as 10 mins infusion by LC/MS/MS analysis; format: ADME, organism-based, Macaca fascicularis; conditions: in vivo
Macaca fascicularis = species on record: Macaca fascicularis; test: Agonist activity at LXR-beta in cynomolgus monkey whole blood assessed as ABCA1 gene induction by measuring ABCA1 mRNA level after 4 hrs by SYBR-Green dye-based Q-PCR analysis relative to control; format: tissue-based
Cynomolgus monkey = test: In vivo agonist activity at LXR-beta in cynomolgus monkey assessed as ABCG1 gene induction by measuring total RNA level at 1 mg/kg, po qd administered via gavage for 14 days measured after 5 to 6 hrs of last-dose relative to control; format: functional, Macaca fascicularis
Procedure, shortened: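 Cynomolgus monkeys dosed daily for 14 days. ABCG1 mRNA induction measured in blood cells on day 14 and expressed as fold change. Plasma drug concentration taken about 5 h post-dose. Plasma triglycerides also measured against baseline, with significance by ANOVA.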

[3] = target: T2, Oxysterols receptor LXR-beta (Homo sapiens) (UniProt P55055); test: Agonist activity at LXR-beta in human whole blood assessed as ABCG1 gene induction by measuring ABCA1 mRNA level after 4 hrs by SYBR-Green dye-based Q-PCR analysis relative to pan agonist 2-(4-(5-(5-cyano-1-(2,4-difluorobenzyl)-6-oxo-4-(trifluoromethyl)-1,6-dihydropyridin-2-yl)thiophen-2-yl)-3-methylphenyl)acetic acid; format: tissue-based
T2 sequence (whole entry): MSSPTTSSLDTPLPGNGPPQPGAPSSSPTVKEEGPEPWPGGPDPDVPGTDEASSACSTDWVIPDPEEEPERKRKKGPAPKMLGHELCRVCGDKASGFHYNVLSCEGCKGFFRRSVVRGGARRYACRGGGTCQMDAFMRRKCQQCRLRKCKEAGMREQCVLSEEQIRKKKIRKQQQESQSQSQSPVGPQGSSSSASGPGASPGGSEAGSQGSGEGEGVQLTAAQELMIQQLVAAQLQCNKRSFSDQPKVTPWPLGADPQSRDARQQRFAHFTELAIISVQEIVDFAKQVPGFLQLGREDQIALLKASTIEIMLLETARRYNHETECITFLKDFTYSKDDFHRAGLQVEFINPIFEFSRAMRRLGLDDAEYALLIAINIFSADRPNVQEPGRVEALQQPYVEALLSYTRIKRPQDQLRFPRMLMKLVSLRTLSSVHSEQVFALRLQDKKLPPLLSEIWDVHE

Emax [1]: 20%
t1/2 [2]: 12 h
Efficacy [3]: 26%
SMILES: CC(C)(O)c1cn(-c2ccc(-c3cc(F)c(CO)c(S(C)(=O)=O)c3)cc2F)c(C(C)(C)c2c(Cl)cccc2Cl)n1 [BMS-852927]
Efficacy (Macaca fascicularis): 32%
fold change (FC) (Cynomolgus monkey): 11
